Test results published in ChEMBL document CHEMBL3045605, “Synthesis and anticancer evaluation of novel 3,5-diaryl-thiazolo[4,5-d]pyrimidin-2-one derivatives” (2013).

Experiments:
Format in all cases: functional
A549 = assay: Anticancer activity against Homo sapiens (human) A549/ATCC cells assessed as cell growth at 10 uM by SRB assay; details: read-out: Activity
Procedure, shortened: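 NCI 60-cell human tumour panel (nine cancer types) screened at one concentration, 10−5 M. Cell growth estimated by sulforhodamine B protein staining and reported as percent growth of treated cells relative to untreated controls.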

HCT-15 = assay: Anticancer activity against Homo sapiens (human) HCT15 cells by SRB assay
Procedure, shortened: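 NCI 60-line panel, five tenfold dilutions from 10−4 to 10−8 M, growth read by sulforhodamine B staining against untreated controls. From the dose–response per line: GI50 (molar concentration giving half growth inhibition), TGI (molar concentration giving total growth inhibition, cytostatic) and LC50 (molar concentration killing 50% of initial cells, cytotoxic).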

SF-268 = assay: Anticancer activity against Homo sapiens (human) SF268 cells assessed as cell growth at 10 uM by SRB assay; details: read-out: Activity
Procedure, shortened: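 Single-dose screen in the NCI 60-human-tumour-cell-line panel (nine cancer types) at 10−5 M. Cell growth was estimated by sulforhodamine B protein staining and reported as percent growth of treated cells relative to untreated controls.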

PC-3 = assay: Anticancer activity against Homo sapiens (human) PC3 cells by SRB assay
Procedure, shortened: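 Five-dose NCI 60-cell-line panel testing at tenfold dilutions from 10−4 to 10−8 M, with growth read by sulforhodamine B protein staining. For each cell line: GI50 is the molar concentration giving half growth inhibition; TGI is total growth inhibition (cytostatic); LC50 is the molar concentration killing 50% of the initial cells (cytotoxic).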

O=c1sc2c(Cl)nc(-c3ccccc3)nc2n1-c1ccccc1
growth at 10 µM (A549): 87% | GI50 (HCT-15): 4.68 µM | growth at 10 µM (SF-268): 52% | GI50 (PC-3): 3.31 µM | CC50 (PC-3; read-out: pLC50 (the source's name) (converted)): 81.3 µM | TGI (PC-3; read-out: pTGI (converted)): 14.5 µM
